Compound activity as filed in PubChem.
PglD inh: PglD (C. jejuni) enzyme inhibition | purified PglD enzyme, DTNB colorimetric CoA detection | inhibition, % at 12.5 µM | 360,000 tested, 0.098% active; in the data active = inhibition above about 16%, passing the limit was not always enough
CR mimetic SO: yeast age-related superoxide inhibition as caloric restriction mimetic; S. cerevisiae aged cells, superoxide DHE fluorescence; hits give low values; superoxide response (% of plate mean), % at 10 µM; 330,000 tested, 0.18% active;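 active = superoxide response under a set limit, about three screen SD below normal, cut at about 65% in these data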;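 also: yeast aged for seven days with compound at 30 °C before DHE staining; 100% = average MFI of all compound-treated wells on the plate with controls excluded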
Ecoli rRNA inh: inhibitors of bacterial rRNA selective over humanized ribosomes | E. coli WT GFP vs humanized-ribosome RFP mutants, fluorescence, 24 h; hits give low values; DMSO median 0, no signal -100 | GFP signal change (wild-type ribosome), % (no concentration beside the values) | 350,000 tested, 1.6% active;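 active = significant combined selectivity score with lowered wild-type GFP, culture density cut under 30%, mutant RFP and density less affected; inactive = any of these conditions unmet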
Cneo AK release: Cryptococcus neoformans lysis via adenylate kinase release. C. neoformans lysis, adenylate kinase release luminescence, 4 h; normalised: neutral wells 0, clomiphene wells 100. lysis activity, % at 15 µM. 360,000 tested, 0.2% active;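 active = mean lysis activity across replicates of at least 80%, whatever share of replicates individually reach that level; inactive = mean lysis activity below 80%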
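Material: C. neoformans cells | Amount: Yeast cell density of 5 × 10^6 cells/mL | Medium: Fresh YPD growth medium | Dosing: Single dose | Times: Static 4 h at 37 °C with compound, 1 h detection | Detection: AK luminescence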
SUMO Mot1 rescue: inhibitors of SUMOylation pathway: yeast Mot1-301 growth rescue. S. cerevisiae Mot1-301 growth rescue, ATP luminescence, 38.5C; percent above DMSO median, 100 means doubled. growth rescue, % at 18.8 µM. 320,000 tested, 1% active;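 active = every valid replicate shows activation above 250% relative to neutral control wells; inactive = the rest, any valid replicate at or below 250%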;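 also: OY570 slx delta 5 strain wells were the positive control but not used for scaling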
The depositor's hits bear a star; . = not tested or not shown. Shown are actives, neighbours in structure and some others; about 2.2% of the full set was active somewhere.

SMILES	PglD inh	CR mimetic SO	Ecoli rRNA inh	Cneo AK release	SUMO Mot1 rescue
O=C1C2C3C=CC(CO)(O3)C2C(=O)N1c1ccc(-c2ccccc2)cc1 (stereo not given)	.	71.6	.	.	324.4*
CCCNC(=O)Nc1ccc2c(c1)C(=O)N(C)[C@@H]1CC[C@H](CC(=O)NCCCN(C)C)O[C@@H]1CO2	-5.9	.	1.4	47.8	.
COc1cccc(NC(=O)N[C@@H]2CC[C@H](CC(=O)Nc3ccccc3)O[C@H]2CO)c1	1.6	.	-2.9	1.4	.
C[C@H](CO)N1C[C@H](C)[C@@H](CN(C)C(=O)CCCN(C)C)OCc2cn(nn2)CCCC1=O	2.1	.	2.4	-1.0	.
C[C@H](CO)N1C[C@H](C)[C@@H](CN(C)S(=O)(=O)c2cccs2)Oc2c(NC(=O)c3cnccn3)cccc2C1=O	0.9	.	1.2	-2.8	.
Fc1ccc(-c2nnc(-c3ccc4ccccc4c3)o2)cc1	-2.1	.	-6.9*	-18.3	.
CC(C)[C@H](NC(=O)c1ccccc1Cl)C(=O)Nc1nc(-c2ccccn2)cs1	15.5	112.5	-28.7*	13.1	58.6
COc1ccc(-c2cccc(C3CC=CC4C3C(=O)N(Cc3ccccc3)C4c3ccc4ccccc4c3)c2)cc1 (stereo not given)	-6.2	90.8	13.8	1.5	63.9
COC(=O)[C@@]1(Cc2ccccc2N=[N+]=[N-])COC(c2ccc(OCCCO)cc2)=N1	2.5	.	.	-0.4	.
O=C(N[C@@H]1CC[C@H](CCNC(=O)C2CCOCC2)O[C@H]1CO)c1ccncc1	-1.2	.	1.9	-2.0	.
CCCCN1C(=O)C(O)(CC(=O)c2ccco2)c2cc(Br)ccc21 (stereo not given)	-4.1	103.2	-13.8	-1.9	-12.8
Cc1ccc(-c2cnc3c(c2)C(=O)N([C@H](C)CO)C[C@@H](C)[C@H](CN(C)C(=O)c2cccnc2)O3)cc1	-3.4	.	-1.1	5.5	.
CO[C@H]1CC[C@H]2CCOc3c(C#N)cccc3C(=O)N(C)C[C@@H](C)C(=O)N(C)C[C@H]1O2	5.6	.	3.9	88.1*	.
Cc1ccc2nc(SCC(=O)c3ccc(O)cc3O)[nH]c2c1	-2.6	90.2	-22.6*	-5.9	8.7
Cc1cccc(OCCC(=O)N(C)CC(=O)Nc2cccc3ccccc23)c1	6.7	102.0	-19.9*	-3.5	-17.1
O=C(CN1CCN(c2ccccn2)CC1)Nc1ccc2ccccc2c1	-1.3	95.1	.	0.0	-2.5
COc1ccc(C(=O)NCC(c2ccco2)N2CCc3ccccc32)c(OC)c1 (stereo not given)	1.8	102.5	-23.9*	3.5	150.6
C[C@@H]1CN([C@@H](C)CO)C(=O)c2cc(NC(=O)C3CCCCC3)ccc2O[C@@H]1CN(C)S(C)(=O)=O	1.6	.	2.1	0.1	.
Cc1ccc(S(=O)(=O)N(C)C[C@H]2Oc3c(NC(=O)C4CCOCC4)cccc3C(=O)N([C@H](C)CO)C[C@@H]2C)cc1	-0.9	.	-1.0	5.6	.
CCCNC(=O)N(C)C[C@H]1Oc2cc(C#Cc3ccccn3)ccc2S(=O)(=O)N([C@@H](C)CO)C[C@@H]1C	-16.0	.	-2.0	-2.5	.
C[C@@H]1CCCCO[C@@H](CN(C)C(=O)c2ccncc2)[C@H](C)CN([C@H](C)CO)C(=O)c2cc(NC(=O)c3ccncc3)ccc2O1	-1.2	.	1.9	-4.0	.
COC(CNC(=O)c1ccc2nc(-c3cccs3)c(-c3cccs3)nc2c1)OC	-9.3	120.1	-21.7*	0.1	-12.1
Cn1nc(-c2ccccc2)c(N2CCCCC2)cc1=O	.	104.9	-41.5*	.	.
C/C=C/c1ccc2c(c1)O[C@H](CN(C)C(=O)c1ccccc1F)[C@@H](C)CN([C@@H](C)CO)S2(=O)=O	2.7	.	-4.2	59.8	.
C[C@H](CO)N1C[C@H](C)[C@@H](CN(C)C(=O)Nc2ccc(C(F)(F)F)cc2)Oc2ncc(-c3ccc(C#N)cc3)cc2C1=O	4.4	.	-4.9	3.8	.
SMILES	PglD inh	CR mimetic SO	Ecoli rRNA inh	Cneo AK release	SUMO Mot1 rescue
COc1ccc(/C(N)=N/OC(=O)Cc2ccc(C)cc2)cc1	.	103.7	6.2	.	-10.3
Cc1ccc(S(=O)(=O)NCC[C@H]2CC[C@H](NC(=O)c3cccc(F)c3)[C@@H](CO)O2)cc1	-2.5	.	-2.8	15.2	.
CCOc1ccc2cc(S(=O)(=O)N3CCCCC3)ccc2c1	1.1	81.4	-0.5	-0.3	21.7
C[C@H](NC(=O)C[C@H]1CC[C@@H](NC(=O)Cc2ccccn2)[C@@H](CO)O1)c1ccccc1	2.0	.	1.9	96.3*	.
COCCN1Cc2cccc(C(=O)Nc3ccc(-c4nc5ccccc5[nH]4)cc3)c2C1=O	-7.0	124.7	.	-9.4	689.2*
COc1ccc(C(=O)O)cc1S(=O)(=O)Nc1cc(C(F)(F)F)ccc1N1CCCCC1	4.7	.	-25.0*	14.4	.
Cc1cccc(S(=O)(=O)N2CCCCN3[C@H](CO)[C@H](c4ccc(C#CC(C)C)cc4)[C@H]3C2)c1	12.8	.	-26.9*	1.8	.
Cc1ccc(S(=O)(=O)/N=C(/Nc2c(C)cccc2C)c2ccccc2)cc1	-1.5	88.6	-35.7*	0.0	-5.7
CC(C)c1ccc(OCCCCN2CCCCC2)cc1	4.6	93.6	4.6	1.2	351.6*
COc1ccc(-n2cc(CNCCc3nc(C)cc(C)n3)c(-c3ccccc3Cl)n2)cc1	-1.8	104.5	-13.6	93.7*	4.5
O=C(Nc1ccc(F)cc1)N1C[C@@H]2[C@H](c3ccccc31)[C@H](CO)N2Cc1cocn1	-1.5	.	-2.6	91.3*	.
Cc1cc([N+](=O)[O-])cnc1NC(C)c1ccccc1 (stereo not given)	3.4	95.2	.	5.1	330.1*
O=C(Nc1cccc(-c2cccc(F)c2)c1)C1CCN(CC2CCOC2)CC1 (stereo not given)	6.3	95.7	2.8	-5.3	270.3*
CN(C)C(=O)c1ccc(-c2ccc([C@H]3[C@H]4CN(CCC(F)(F)F)CCCCN4[C@H]3CO)cc2)cc1	3.1	.	1.0	85.2*	.
C[C@H](CO)N1C[C@H](C)[C@H](CN(C)Cc2ccc3c(c2)OCO3)Oc2c(NC(=O)C3CCOCC3)cccc2C1=O	1.9	.	1.5	2.2	.
Cc1nn(-c2ccccc2)c(N)c1Sc1ccc([N+](=O)[O-])cc1	.	95.0	.	.	-1.6
CCC(=O)N(C)C[C@@H]1Oc2cc(C#CC(C)(C)O)ccc2S(=O)(=O)N([C@@H](C)CO)C[C@H]1C	-8.4	.	3.5	93.3*	.
CN(C)C(=O)C[C@H]1CC[C@H]2[C@@H](COc3ccc(NC(=O)C4CCOCC4)cc3C(=O)N2C)O1	-1.6	.	0.3	46.0	.
C[C@H](CO)N1C[C@H](C)[C@H](CN(C)Cc2ccccc2)Oc2cc(C#C[C@@H](C)O)ccc2S1(=O)=O	2.0	.	-2.5	-1.5	.
Cc1ccc(S(=O)(=O)N[C@H]2CC[C@H](CCn3cc(C(C)C)nn3)O[C@H]2CO)cc1	-4.2	.	-0.6	-0.1	.
CCCCCCC(=O)N(O)C1CC(=O)N(c2ccc(Br)cc2)C1=O (stereo not given)	6.5	106.6	.	-1.6	338.0*
COc1ccc(NC2=C(c3ccc(OC)cc3)C(=O)c3ccccc32)cc1	-4.9	99.2	.	1.0	8.8
